Data from article PMC8556345 (Cell, 2021).
Where no end group is shown, it is not given here.

How the values were obtained:
ACx PVALB cells [1] = assay: EPSC frequency, ACx PVALB cells; format: cell-based, mouse; details: GRP bath, gabazine; n = 10
Outline: (§1)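 Acute coronal slices were incubated in oxygenated Ringer's at 32°C for ~15 min, then held at RT. SST and PVALB cells were identified in Sst-EGFP or Pvalb-EGFP mice. Whole-cell recordings were made at 30-32°C, voltage-clamped at −70 mV, with K⁺-gluconate low-Cl⁻ pipette solution and 10 μM gabazine.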

GRP receptor (GRPR) [2] = details: ref Kroog et al., 1995; cited from earlier work
ACx VIP cells [3] = assay: in vivo fiber photometry of GCaMP in ACx VIP cells, cannula infusion; parameters: species or system mouse; details: 2 μl, 300 μM GRP and TAMRA-GRP, 100 nl/min into visual cortex; n = 3 (grpLight1.2) and 8 (GCaMP) mice
Outline: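 Decay was corrected by an exponential fit to trace minima (5000-point sliding window). Autofluorescence measured in fluorophore-free implanted mice was subtracted, and GCaMP was normalized to mean mBeRFP fluorescence.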

motor cortex SST cells [4] = assay: whole-cell current-clamp, membrane potential, motor cortex SST cells; format: cell-based, mouse; details: GRP; bath with NBQX, CPP, gabazine, CGP and TTX; 10 cells
motor cortex SST cells [5] = assay: IPSC frequency, motor cortex SST cells; format: cell-based, mouse; details: GRP bath, NBQX and CPP
Outline: (§2)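 Whole-cell voltage clamp at −70 mV in acute coronal slices at 30-32°C, with 3-4 MΩ pipettes. The pipette held K⁺-based high-Cl⁻ solution (127.5 mM KCl, pH 7.3), and the bath held NBQX and CPP at 10 μM each.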

SST cells = assay: EPSC frequency, SST cells, ACx and M1 together; format: cell-based, mouse; details: GRP bath
Outline: as §1

M1 PVALB cells = assay: EPSC frequency, M1 PVALB cells; format: cell-based, mouse; details: GRP bath, gabazine; n = 10
Outline: as §1

[6] = system: Sst+ and Pvalb+ cells, motor cortex; assay: immediate early gene; format: in vivo, mouse
Outline: (§3)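 Brains were frozen 45 min later for Fos and Npas4 FISH. Expression was the cell area covered by label, in manually drawn ROIs across all layers, 2-3 slices per mouse. Right-hemisphere values were normalized to the left-hemisphere mean per cell type.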

L3/4 ACx VIP cells = assay: spike probability of VIP cells upon optogenetic stimulation of thalamic inputs; format: cell-based, mouse
Outline: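 L3/4 auditory cortex VIP cells, identified by EGFP in Vip-EGFP or Vip-IRES-Cre x H2B-EGFP mice, were recorded whole-cell in current clamp with low-Cl⁻ K⁺-based solution at 30-32°C. Thalamic inputs were stimulated with 1 s bursts of 5 ms light pulses at 20 Hz every 20 s. […] Spontaneous and evoked spikes were counted.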

ACx PVALB cells [7] = assay: whole-cell current-clamp, membrane potential, ACx PVALB cells; format: cell-based, mouse
ACx PVALB cells [8] = assay: IPSC frequency, ACx PVALB cells; format: cell-based, mouse; details: GRP bath, NBQX and CPP, TTX-sensitive; n=10
M1 SST cells = assay: EPSC frequency, M1 SST cells; format: cell-based, mouse; details: GRP bath, gabazine; n = 9
Outline: as §1

ACx VIP cells [9] = assay: whole-cell current-clamp, membrane potential, ACx VIP cells; format: cell-based, mouse
motor cortex PVALB cells [10] = assay: IPSC frequency, motor cortex PVALB cells; format: cell-based, mouse; details: GRP bath, NBQX and CPP
Outline: as §2

ACx SST cells [11] = assay: whole-cell current-clamp, membrane potential, ACx SST cells; format: cell-based, mouse; details: ACx (and M1), compared to VIP cells
motor cortex PVALB cells [12] = assay: whole-cell current-clamp, membrane potential, motor cortex PVALB cells; format: cell-based, mouse; details: GRP; bath with NBQX, CPP, gabazine, CGP and TTX; 15 cells
[13] = system: grpLight (GRPR/cpGFP sensor); assay: grpLight GRP sensor characterization; format: cell-based, human
[14] = system: auditory cortex VIP cells; assay: GCaMP acute slice Ca2+ imaging, ACx VIP cells; format: cell-based, mouse
ACx SST cells [15] = assay: EPSC frequency, ACx SST cells; format: cell-based, mouse; details: GRP bath, gabazine; n = 11
Outline: as §1

ACx Pyr cells = assay: IPSC frequency, ACx Pyr cells; format: cell-based, mouse; details: GRP bath, NBQX and CPP
Outline: as §2

[16] = system: motor cortex pyramidal cells; assay: whole-cell current-clamp, membrane potential, motor cortex pyramidal cells; format: cell-based, mouse; details: GRP; bath with NBQX, CPP, gabazine, CGP and TTX; 10 cells
ACx SST cells [17] = assay: IPSC frequency, ACx SST cells; format: cell-based, mouse; details: GRP bath, NBQX and CPP, TTX-sensitive; n=10
[18] = system: motor cortex (M1) VIP cells; assay: whole-cell current-clamp, membrane potential, motor cortex VIP cells; format: cell-based, mouse; details: CPP, gabazine
[19] = system: ACx pyramidal (Pyr) cells; assay: whole-cell current-clamp, membrane potential, ACx pyramidal cells; format: cell-based, mouse; details: ACx (and M1), compared to VIP cells
[20] = system: Vip+ and glutamatergic cells, motor cortex; assay: immediate early gene; format: in vivo, mouse
Outline: as §3

GRP receptor (GRPR) [21] = assay: binding to GRP receptor; details: statement in method; no data shown
grpLight in ACx = assay: in vivo dual-color photometry of grpLight and TAMRA-GRP, diffusion in cortex; parameters: species or system mouse; details: infusion into distant cortical area
[22] = TAMRA-GRP imaging in acute brain slices, flow-in delay; parameters: species or system mouse; details: 300 nM, bath
Outline: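 Non-fluorescent acute brain slices were imaged through a 650/100 nm emission filter. […] Arrival in the bath was defined as the first time point at which fluorescence rose 2 SD above baseline.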

[23] = 1372 responding VIP cells, male auditory cortex, GRP bath
[24] = 300 nM GRP, male mice, NBQX, CGP

## VSTGAGGGTVLAKMYPRGSHWAVGHLM-NH2 [GRP, gastrin-releasing peptide]
ACx PVALB cells [1]
  mean increase in EPSC frequency, ACx PVALB: 1.95 ± 1.43 Hz
GRP receptor (GRPR) [2]
  binding to GRPR: high affinity and selectivity
ACx VIP cells [3]
  onset of functional effect on VIP cell Ca2+ vs grpLight detection: functional effects on these cells in vivo well before photometric detection of changes in grpLight fluorescence
Motor cortex SST cells [4]
  depolarization, motor cortex SST: 1.39 ± 0.74 mV
Motor cortex SST cells [5]
  SST cells with increased IPSC frequency, M1: 4 out of 10
Motor cortex SST cells [5]; n = 10
  mean increase in IPSC frequency, M1 SST: 13.28 ± 5.97 Hz
SST cells; SST and PVALB cells
  effect on EPSC frequency: hardly affected
SST cells; gabazine
  SST cells with increased EPSC frequency: 2 out of 20
M1 PVALB cells
  mean increase in EPSC frequency, M1 PVALB: 0.69 ± 0.80 Hz
[6]; 3 μM GRP into right M1
  Npas4 expression, Sst+ and Pvalb+ cells: but not Sst^+ and Pvalb^+ cells
[6]; 200 nl of 3 μM GRP into right M1
  Fos expression, Sst+ and Pvalb+ cells: without changes in expression
L3/4 ACx VIP cells; 0 ± 0 Hz before GRP, n = 5 cells
  average spontaneous spike rate prior to stimulation, after GRP: 0.09 ± 0.08 Hz
L3/4 ACx VIP cells; 300 nM GRP bath for 2 min, 14 ± 9% before GRP, 5 ms pulses at 20 Hz, n = 5 cells
  average evoked spike probability after GRP: 52 ± 16%
L3/4 ACx VIP cells; GRP bath
  effect on spontaneous spike rate prior to stimulation onset: without increasing spontaneous spike rate
L3/4 ACx VIP cells; optogenetic stimulation of thalamo-cortical afferents
  effect on evoked spike probability: significantly increased the evoked spike probability
ACx PVALB cells [7]; ACx (and M1), compared to VIP cells
  GRP-evoked depolarization, PVALB cells: significantly smaller than in VIP cells
ACx PVALB cells [7]; Fig. S3D
  PVALB cell depolarization vs control recordings without GRP: No significant difference
ACx PVALB cells [8]
  PVALB cells with increased IPSC frequency: 40%
M1 SST cells
  mean increase in EPSC frequency, M1 SST: 1.61 ± 0.97 Hz
ACx VIP cells [9]; 300 nM GRP
  depolarization in female compared to male mice: non-significantly larger depolarization compared to male mice
ACx VIP cells [9]; 300 nM GRP, bath NBQX, CPP, gabazine, CGP and TTX, mean ± SEM, 10 cells (Fig. S3C)
  mean depolarization, female mice: 8.62 ±1.11 mV
ACx VIP cells [9]; 300 nM for 2 min, male mice
  duration of burst-like firing activity: > 1 min
  neurons with long-lasting burst-like firing activity: 3 out of 10
ACx VIP cells [9]; 300 nM for 2 min, male mice, acute slices, 30-32°C
  VIP cells that depolarize upon GRP bath application: 7 out of 10
ACx VIP cells [9]; Fig. 3C, 6-10 cells per group
  dependence of depolarization on concentration: concentration-dependent
Motor cortex PVALB cells [10]
  PVALB cells with increased IPSC frequency, M1: 3 out of 10
Motor cortex PVALB cells [10]; n = 10
  mean increase in IPSC frequency, M1 PVALB: 4.59 ± 2.00 Hz
ACx SST cells [11]
  GRP-evoked depolarization, SST cells: significantly smaller than in VIP cells
Motor cortex PVALB cells [12]
  depolarization, motor cortex PVALB: 1.78 ± 0.45 mV
[13]
  concentrations detectable by grpLight: nanomolar concentrations
[14]; [23]
  GCaMP peak latency: 156.9 ± 1.5 s
  GCaMP response start: 99.4 ± 0.9 s
[14]; ACx of male and female mice and M1, bath application
  lowest concentration that increased GCaMP fluorescence in most VIP cells: 3 nM
[14]; GRP, with TTX
  cells with Ca2+ oscillations with TTX: 14%
[14]; GRP, without TTX, NBQX, CPP, gabazine, CGP
  VIP cells with phasic (oscillatory) GCaMP fluctuations: 26%
[14]; median (IQR), female auditory cortex, 580 cells in 14 slices, 300 nM GRP, 2 min, 32°C
  GCaMP fluorescence change ΔF/FKCl, female: 11.8 (15.6) % ΔF/FKCl
[14]; start GCaMP vs start TAMRA-GRP
  latency of Ca2+ increases after TAMRA-GRP levels increased: 12 s
ACx SST cells [15]
  mean increase in EPSC frequency, ACx SST: 1.86 ± 1.15 Hz
ACx Pyr cells
  Pyr cells with increased IPSC frequency: 1 out of 10
[16]
  depolarization, motor cortex pyramidal: 0.56 ± 0.49 mV
ACx SST cells [17]
  SST cells with increased IPSC frequency: 60%
[18]; [24]
  M1 VIP neurons with burst-like activity: 3 out of 10
  VIP cells in M1 that depolarized: 9 out of 10
[18]; GRP, bath with NBQX, CGP and TTX, 6 cells
  depolarization, motor cortex VIP: 9.38 ± 1.28 mV
[19]
  GRP-evoked depolarization, Pyr cells: significantly smaller than in VIP cells
[20]; 3 μM GRP into M1, vs control mice
  Npas4 expression in Vip-IRES-Cre;Grpr fl/y mice: significantly smaller
[20]; 3 μM GRP into right M1
  Npas4 expression, Vip+ and glutamatergic cells: significantly increased expression
[20]; 200 nl of 3 μM GRP into right M1, anaesthetized mice, FISH at 45 min
  Fos expression ipsilateral to injection, Vip+ and glutamatergic cells: strong increase in Fos

## VSTGAGGGTVLAKMYPRGSHWAVGHLM-NH2 [TAMRA-GRP]
GRP receptor (GRPR) [21]
  efficiency as GRPR ligand: very inefficient GRPR ligand
grpLight in ACx
  grpLight fluorescence change in ACx following infusion: long-lasting increases minutes after the start of GRP infusion
[22]; 3 slices, range
  TAMRA-GRP fluorescence peak latency, range: 156.4 to 162.8 s
  TAMRA-GRP fluorescence response start, range: 79 to 95 s
[22]; mean of 3 slices
  TAMRA-GRP fluorescence peak latency: 160.3 s
  TAMRA-GRP fluorescence response start: 87.4 s
